Experiment [1] in a line: Evaluated for inhibition of ET-1 induced Calcium channel [Ca+2]i in CHO-K1 cells transfected with the rat ETA-expression plasmid DNA at 10E-6M; range- 50-70%. In kind it is functional. In a few lines: (§1)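 Rat ETA receptor plasmid transfected into CHO-K1 cells by lipofection. Cells preloaded with fura-2 AM, then stimulated with ET-1 at 10^-7 M. The rise in [Ca2+]i was read ratiometrically, with excitation at 340/380 nm and emission at 510 nm. The ET-1 response alone was set as 100%, and inhibition by compounds is expressed relative to it.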

Experiment [2] in a line: Evaluated for inhibition of ET-1 induced Calcium channel [Ca+2]i in CHO-K1 cells transfected with the rat ETA-expression plasmid DNA at 10E-6M. In kind it is functional. In a few lines: as §1
For experiment [3], the system named is CHO-K1. The experiment is described as follows: Evaluated for inhibition of ET-1 induced Calcium channel [Ca+2]i in CHO-K1 cells transfected with the rat ETA-expression plasmid DNA at 10E-6M; Low inhibition. In kind it is functional, cell-based. In a few lines: as §1
The nature of experiment [4]: Evaluated for inhibition of ET-1 induced Calcium channel [Ca+2]i in CHO-K1 cells transfected with the rat ETA-expression plasmid DNA at 10 nM. The class given is functional. In a few lines: as §1
Experiment [5] is described as follows: Evaluated for inhibition of ET-1 induced Calcium channel [Ca+2]i in CHO-K1 cells transfected with the rat ETA-expression plasmid DNA. In kind it is functional, cell-based. In a few lines:
as §1

Non-standard residues stand in square brackets, D forms with d. Residues, ends and D or L forms follow the SMILES beside them. Bounds are passed on as bounds.

A word on the inhibition: it is how much of the control response was suppressed. As to `CC1(c2cccc(O)c2)c2cc(C(=O)O)sc2C(=O)c2c1c1ccccc1n2Cc1ccccc1` (configuration not stated), the inhibition at 1 µM in experiment [1] is below 70%.

On to `Cn1c2c(c3ccccc31)C(C)(c1cccc(CC(=O)O)c1)c1cc(C(=O)O)sc1C2=O` (configuration not stated), for which, in experiment [2], the inhibition at 1 µM was above 75%.

Consider `Cn1c2c(c3ccccc31)C(C)(c1ccc(OCC(=O)O)cc1)c1cc(C(=O)O)sc1C2=O` (configuration not stated), for which the inhibition at 1 µM in experiment [2] is above 75%.

In the case of `CC1(c2cccc(CC(=O)O)c2)c2cc(C(=O)O)sc2C(=O)c2c1c1ccccc1n2Cc1ccccc1` (configuration not stated), the inhibition result in experiment [3] is “Weak inhibition”.

On to `COc1ccc(C2(C)c3cc(C(=O)O)sc3C(=O)c3c2c2ccccc2n3Cc2ccccc2)cc1` (configuration not stated), for which, in experiment [3], the inhibition result was “Weak inhibition”.

On to `CC1(c2ccccc2)c2cc(C(=O)O)sc2C(=O)c2c1c1ccccc1n2Cc1ccc(O)cc1` (configuration not stated), for which the inhibition result in experiment [3] is “Weak inhibition”.

`CC(C)C[C@@H]1NC(=O)[C@@H](C(C)C)NC(=O)[C@@H]2CCCN2C(=O)[C@@H](CC(=O)O)NC(=O)[C@@H](Cc2c[nH]c3ccccc23)NC1=O` [BQ-123] (cyclo(L[dW][dD]P[dV])): the inhibition at 1 µM in experiment [2] was around 60%.

For the compound `COc1ccc(Cn2c3c(c4ccccc42)C(C)(c2ccccc2)c2cc(C(=O)O)sc2C3=O)cc1` (configuration not stated), the inhibition result in experiment [3] is “Weak inhibition”.

In the case of `Cn1c2c(c3ccccc31)C(C)(c1cccc(CCCC(=O)O)c1)c1cc(C(=O)O)sc1C2=O` (configuration not stated), the inhibition at 1 µM in experiment [2] was above 75%.

Regarding `CC1(c2ccc(OCC(=O)O)cc2)c2cc(C(=O)O)sc2C(=O)c2c1c1ccccc1n2Cc1ccccc1` (configuration not stated), the inhibition at 1 µM in experiment [1] was below 70%.

In the case of `COc1cccc(C2(C)c3cc(C(=O)O)sc3C(=O)c3c2c2ccccc2n3Cc2ccccc2)c1` (configuration not stated), the inhibition result in experiment [3] was “Weak inhibition”.

In the case of `COc1cccc(C2(C)c3cc(C(=O)O)sc3C(=O)c3c2c2ccccc2n3C)c1` (configuration not stated), the inhibition at 1 µM in experiment [1] is below 70%.

As to `Cn1c2c(c3ccccc31)C(C)(c1ccc(OCCCC(=O)O)cc1)c1cc(C(=O)O)sc1C2=O` (configuration not stated), the inhibition at 1 µM in experiment [2] is above 75%.

Take `CCCOc1ccc2c(c1)[C@@H](c1ccc(OC)cc1OCC(=O)O)[C@H](C(=O)O)[C@H]2c1ccc2c(c1)OCO2` [SB-209670]: in experiment [4], the inhibition at 0.01 µM is around 85%.

Consider `CC1(c2ccccc2)c2cc(C(=O)O)sc2C(=O)c2c1c1ccccc1n2Cc1ccc(OCC(=O)O)cc1` (configuration not stated), for which the inhibition entry in experiment [3] was “Weak inhibition”.

The IC50 is the concentration that inhibits the measured activity by half. With `CC1(c2ccc(O)cc2)c2cc(C(=O)O)sc2C(=O)c2c1c1ccccc1n2Cc1ccccc1` (configuration not stated), the IC50 in experiment [5] is around 10 nM. Besides, the inhibition at 1 µM in experiment [2] was above 75%.

The values above are taken from ChEMBL document CHEMBL1148428, “Carbazolothiophene-2-carboxylic acid derivatives as endothelin receptor antagonists” (Bioorg Med Chem Lett, 2004).
